From publication PMC12415690 (RSC Advances, 2025)
Values after ≈ are worked out from the molar mass of the structure shown.

Tests used:
[1] = tested on: P. aeruginosa (ATCC 27853); assay: Antibacterial zone of inhibition; assay type: cell-based; conditions: Pseudomonas aeruginosa, ATCC27853, read-out: Zone of inhibition in mm, P. aeruginosa (ATCC 27853)
Procedure, shortened: (§1)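 Sterilised nutrient agar, […], was seeded with 18–24 h bacterial subcultures, mixed and poured into Petri dishes. Once the agar set, 6 mm wells were cut with a sterile cork borer and filled with test compound dissolved in DMSO at 100 μg mL−1. Plates were incubated at 37 °C for 24–48 h, and inhibition zones around each well were measured in mm. Ciprofloxacin was the reference standard.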

[2] = tested on: B. subtilis (ATCC 6051); assay: Antibacterial zone of inhibition; assay type: cell-based, Bacillus subtilis; conditions: Bacillus subtilis, ATCC6051, read-out: Zone of inhibition in mm, B. subtilis (ATCC 6051), Gram positive; 100 μg mL^−1
Procedure, shortened: as §1

[3] = tested on: S. aureus (ATCC 23235); assay: Antibacterial zone of inhibition; assay type: cell-based; conditions: Staphylococcus aureus, ATCC23235, read-out: Zone of inhibition in mm, S. aureus (ATCC 23235)
Procedure, shortened: as §1

[4] = tested on: E. coli (ATCC 25922); assay: Antibacterial zone of inhibition; assay type: cell-based; conditions: Escherichia coli, ATCC25922, read-out: Zone of inhibition in mm, E. coli (ATCC 25922)
Procedure, shortened: as §1

[5] = tested on: M. tuberculosis H37Rv strain (ATCC 27294); assay: Antitubercular activity, microplate Alamar Blue assay; assay type: cell-based; conditions: Mycobacterium tuberculosis, ATCC27294|H37RV, read-out: MIC μM

`CCOC(=O)c1sc(N/N=C/c2c(-c3ccc(Cl)cc3)nc3ncccn23)nc1C` [Compound K4, Ethyl(E)-2-(2-((2-(4-chlorophenyl)imidazo[1,2-a]pyrimidin-3-yl)methylene)hydrazineyl)-4-methylthiazole-5-carboxylate] gave a zone of inhibition at 100 µg/mL [1] of 11 mm, a zone of inhibition at 100 µg/mL [2] of 14 mm and a zone of inhibition at 100 µg/mL [3] of 13 mm. The zone of inhibition at 100 µg/mL [4] was 20 mm and the MIC [5] was 14.2 µM (≈ 6.26 µg/mL).
Work on `CCOC(=O)c1cnc(N/N=C/c2c(-c3ccc(C)cc3)nc3ncccn23)s1` [Compound K8, Ethyl(E)-2-(2-((2-(p-tolyl)imidazo[1,2-a]pyrimidin-3-yl)methylene)hydrazineyl)thiazole-5-carboxylate] yielded a zone of inhibition at 100 µg/mL [1] of 19 mm, a zone of inhibition at 100 µg/mL [3] of 12 mm and a zone of inhibition at 100 µg/mL [4] of 17 mm. It also gave an MIC [5] of 7.68 µM (≈ 3.12 µg/mL).
`COc1ccc(-c2nc3ncccn3c2/C=N/Nc2nc(C)c(C(C)=O)s2)cc1` [Compound K16, (E)-1-(2-(2-((2-(4-methoxyphenyl)imidazo[1,2-a]pyrimidin-3-yl)methylene)hydrazineyl)-4-methylthiazol-5-yl)ethan-1-one] showed a zone of inhibition at 100 µg/mL [1] of 11 mm, a zone of inhibition at 100 µg/mL [3] of 18 mm and an MIC [5] of 30.8 µM (≈ 12.5 µg/mL).
`CC(=O)c1sc(N/N=C/c2c(-c3ccc(F)cc3)nc3ncccn23)nc1C` [Compound K17, (E)-1-(2-(2-((2-(4-fluorophenyl)imidazo[1,2-a]pyrimidin-3-yl)methylene)hydrazineyl)-4-methylthiazol-5-yl)ethan-1-one] showed a zone of inhibition at 100 µg/mL [1] of 11 mm, a zone of inhibition at 100 µg/mL [2] of 14 mm and a zone of inhibition at 100 µg/mL [3] of 20 mm. For the same compound, the MIC [5] was 7.91 µM (≈ 3.12 µg/mL).
In the case of `CC(=O)c1sc(N/N=C/c2c(-c3ccc(Br)cc3)nc3ncccn23)nc1C` [Compound K19, (E)-1-(2-(2-((2-(4-bromophenyl)imidazo[1,2-a]pyrimidin-3-yl)methylene)hydrazineyl)-4-methylthiazol-5-yl)ethan-1-one], the zone of inhibition at 100 µg/mL [1] is reported as 20 mm, the zone of inhibition at 100 µg/mL [2] is reported as 12 mm and the zone of inhibition at 100 µg/mL [3] is reported as 12 mm. For the same compound, the MIC [5] was 13.8 µM (≈ 6.27 µg/mL).
Work on `CC(=O)c1sc(N/N=C/c2c(-c3ccccc3)nc3ncccn23)nc1C` [Compound K21, (E)-1-(4-methyl-2-(2-((2-phenylimidazo[1,2-a]pyrimidin-3-yl)methylene)hydrazineyl)thiazol-5-yl)ethan-1-one] yielded a zone of inhibition at 100 µg/mL [2] of 13 mm, a zone of inhibition at 100 µg/mL [3] of 19 mm and an MIC [5] of 33.2 µM (≈ 12.5 µg/mL).
`CCOC(=O)/C=C1/SC(N/N=C/c2c(-c3ccc(OC)cc3)nc3ncccn23)=NC1=O` [Compound K23, Ethyl(E)-2-(2-(2-((E)-(2-(4-methoxyphenyl)imidazo[1,2-a]pyrimidin-3-yl)methylene) hydrazineyl)-4-oxothiazol-5(4H)-ylidene)acetate] gave a zone of inhibition at 100 µg/mL [1] of 18 mm, a zone of inhibition at 100 µg/mL [3] of 16 mm and a zone of inhibition at 100 µg/mL [4] of 24 mm. It also gave an MIC [5] of 111 µM (≈ 50 µg/mL).
With `CCOC(=O)/C=C1/SC(N/N=C/c2c(-c3ccc(F)cc3)nc3ncccn23)=NC1=O` [Compound K24, Ethyl(E)-2-(2-(2-((E)-(2-(4-fluorophenyl)imidazo[1,2-a]pyrimidin-3-yl)methylene) hydrazineyl)-4-oxothiazol-5(4H)-ylidene)acetate] the MIC [5] was 28.5 µM (≈ 12.5 µg/mL).
For `CCOC(=O)/C=C1/SC(N/N=C/c2c(-c3ccc(Br)cc3)nc3ncccn23)=NC1=O` [Compound K26, Ethyl(E)-2-(2-(2-((E)-(2-(4-bromophenyl)imidazo[1,2-a]pyrimidin-3-yl)methylene) hydrazineyl)-4-oxothiazol-5(4H)-ylidene)acetate], the zone of inhibition at 100 µg/mL [2] was 15 mm, the zone of inhibition at 100 µg/mL [3] was 15 mm and the MIC [5] was 50.2 µM (≈ 25.1 µg/mL).
For `NC(=O)c1cnccn1` [PZA, pyrazinamide, reference compound], the MIC [5] was 25.3 µM (≈ 3.12 µg/mL).
Work on `[H]/N=C(/N)N[C@H]1[C@H](O)[C@@H](O)[C@H](O[C@@H]2O[C@@H](C)[C@](O)(C=O)[C@H]2O[C@@H]2O[C@@H](CO)[C@H](O)[C@@H](O)[C@@H]2NC)[C@@H](N/C(N)=N\[H])[C@@H]1O` [STM, streptomycin, reference compound] yielded an MIC [5] of 10.7 µM (≈ 6.25 µg/mL).
